How the values were obtained:
lipoprotein lipase (LPL) = experiment: Ex vivo TG lipolysis; format: biochemical; settings: human apoC-II-deficient plasma (TG=1711 mg/dL) with added LPL
Method in brief: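 Human apoC-II-deficient plasma (TG=1711 mg/dL) was spiked with LPL plus test compound at the indicated concentrations or at 10 μM. LPL activity was read as NEFA generation, measured enzymatically. Results are the mean of triplicates ± S.D. (two-way ANOVA, Bonferroni post-test), or N=8 at 10 μM (Mann-Whitney).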

apoC-III = apoC-III (Homo sapiens, UniProt P02656); format: biochemical; settings: 33 μM apoC-III added to pooled human HTG plasma (TG=360 mg/dL) with LPL
Sequence of apoC-III (P02656 21-99): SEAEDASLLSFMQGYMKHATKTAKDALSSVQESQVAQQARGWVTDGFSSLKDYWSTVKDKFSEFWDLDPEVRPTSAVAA
Method in brief: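 Pooled human HTG plasma (TG=360 mg/dL) was incubated with LPL and test compound at 0–100 μM (0–0.47 mg/mL), with or without 33 μM apoC-III. Reference conditions were LPL alone and LPL with apoC-III. Lipolysis was read as NEFA generation, measured enzymatically. Results are the mean of triplicates ± S.D. (two-way ANOVA, Bonferroni post-test).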

stimulation of ex vivo lipolysis (lipoprotein lipase (LPL)) | inhibition of ex vivo lipolysis of TG (apoC-III) | Substance
only partial activity | – | TYLPAVDEKLRDLYSKSTAAMSTYTGIFTDQVLSVLKGEE [RCH2]
– | approximately 40% | apoC-III: apolipoprotein C-III, inhibits LPL

Source: paper PMC8359806 (Science translational medicine, 2020)
